A selection: hits, their analogues and other compounds. The true share with any hit is near 4.6%.
p97 inhibitor = inhibitors of human p97 ATPase; P55072; recombinant p97 ATPase, Kinase-Glo ATP luminescence, 3 h; inhibition, % at 8 µM; 220,000 compounds, 0.42% hits; AID 1481; in the data active = inhibition above about 15%
Mdm2 ligase inh = blocks human Mdm2 ubiquitin ligase activity | cell-based MDM2 ubiquitination luciferase reporter, 2 h; 0 = plate control, 100 = twice control, blank-subtracted | signal enhancement, % at 5 µM | 210,000 compounds, 0.11% hits | AID 1230;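 active = signal enhancement of 30% or more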;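 note: luminescence tracks abundance of the self-degrading MDM2-luciferase fusion protein; higher signal means inhibition of MDM2 E3 ligase activity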
Target sequence (Q00987 whole entry, looked up, the tested form may be a part): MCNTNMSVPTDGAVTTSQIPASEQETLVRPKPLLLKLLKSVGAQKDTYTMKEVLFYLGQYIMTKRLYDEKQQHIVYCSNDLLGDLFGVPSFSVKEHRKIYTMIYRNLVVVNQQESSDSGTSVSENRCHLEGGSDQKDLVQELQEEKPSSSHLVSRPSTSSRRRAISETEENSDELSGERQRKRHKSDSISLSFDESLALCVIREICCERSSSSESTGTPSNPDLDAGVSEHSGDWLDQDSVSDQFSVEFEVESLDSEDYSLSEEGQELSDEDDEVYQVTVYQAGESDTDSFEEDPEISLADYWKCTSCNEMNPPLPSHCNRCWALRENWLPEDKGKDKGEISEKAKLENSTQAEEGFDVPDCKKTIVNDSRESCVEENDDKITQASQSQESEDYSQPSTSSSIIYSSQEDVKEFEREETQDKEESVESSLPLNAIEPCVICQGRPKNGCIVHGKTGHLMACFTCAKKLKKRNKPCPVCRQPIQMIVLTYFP
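System: stable MDM2–luciferase fusion reporter cells / Input: 2000 cells seeded into each well / Schedule: 4 h settle plus 2 h compound, 37 °C / Compound: single-point 5 µM / Buffer or medium: cells held in DMEM / Benchmarks: control and blank well means / Evaluation: percent signal gain over controls, blank-subtracted / Measured by: luciferase luminescence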
NF-kB expr up = NF-kB expression increase, human neuronal cells; NF-kB reporter expression; stronger effect = higher value; fold change at 12.5 µM; 190,000 compounds, 1.6% hits; AID 1239; in the data active = fold change above about 3.3
STAT1 act = STAT1 signaling activation | 200,000 compounds, 2.6% hits | activation (% of control), % at 5.5 µM | NIH 3T3 STAT1-luciferase reporter, IFN-gamma, luminescence; 100% = IFN-gamma alone, no compound | AID 932;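 active = activation above the screen-wide mean activation plus 3 SD, cut at about 130% in these data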
APP 5'UTR act = APP 5'UTR luciferase reporter activation | SH-SY5Y APP 5'UTR luciferase reporter, luminescence; zero percent = DMSO vehicle wells | activation, % at 2 µM | 190,000 compounds, 1% hits;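 active = activation above a set limit, based on mean plus 3 SD of controls, cut at about 140% in these data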
Wee1 stabilizer = blocks degradation of human Wee1 kinase | AID 1321 | HeLa Luc-Wee1K328M stability, luciferase luminescence; 100% = proteasome inhibitor MG132 effect | P30291 | 220,000 compounds, 1.2% hits | reporter increase, % at 5 µM;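 active = activation above the mean of all tested compounds plus 3 SD, set per screening run, cut at about 8.8% in these data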;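 note: cells exposed to compound for 20 h before luminescence read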
Large screens that a line does not name were inactive.

Cc1cc(NC(=O)CSc2nc3c(cc2C#N)CCCC3)no1	STAT1 act 138, APP 5'UTR act 207
O=C(Oc1ccccc1O)c1cccc2ccccc12	NF-kB expr up 3.5
CCCOc1cccc(OCC(=O)Nc2nc3ccccc3[nH]2)c1	none
CSc1ccccc1NC(=O)Nc1ccc(Cl)cc1	none
COc1ccc(-c2cc(CS(=O)(=O)c3ccccc3)on2)cc1	STAT1 act 142.4
O=[N+]([O-])c1ccc(-n2cccc2/C=N/Nc2nc(N3CCCCC3)nc(N3CCCCC3)n2)cc1	Wee1 stabilizer 11
O=C(NN1C(=O)/C(=C/C=C/c2ccccc2)SC1=S)c1ccncc1	none
CC(C)=C1C(=O)NN(c2ccc(F)c(Cl)c2)C1=O	p97 inhibitor 20
COc1ccc(/C=N/N=C(\N)c2nonc2N)cc1	NF-kB expr up 9.4, APP 5'UTR act 191
O=Cc1c(Sc2ccccc2)nc2ccccn2c1=O	NF-kB expr up 4.2
N/C(=N\OC(=O)N1CCOCC1)c1ccc(Br)cc1	none
O=S(=O)(Cc1cc(-c2ccccc2)no1)c1ccccc1	STAT1 act 129.1
Cc1cccc(Nc2nc(N)c([N+](=O)[O-])c(NCCO)n2)c1	none (no result: NF-kB expr up, STAT1 act, APP 5'UTR act)
O=C(O)c1cn(Cc2ccccn2)c(=O)c2ccccc12	APP 5'UTR act 152
O=C1CC(Cc2ccccc2)C(=O)N1Cc1ccco1 (stereo not drawn)	none
CCN(CC)C(=O)COc1ccc(/C=C(\C#N)S(=O)(=O)c2ccccc2)cc1OC	none
Cc1nc(Sc2nnnn2C)c2c3c(sc2n1)CCC3	NF-kB expr up 12.3
Cc1ccc(OCC(O)Cn2c3ccccc3c3ccccc32)cc1 (stereo not drawn)	none
CC(=O)c1cccc(NC(=O)c2ccc(OC3CSC3)cc2)c1	none
Cc1ccnc(SCc2nc3ccccc3s2)n1	STAT1 act 130
COc1ccccc1/C=N\Nc1cn[nH]c(=O)c1Cl	NF-kB expr up 9.1
Cc1cc(N2CCCCC2)nc2ccccc12	none
Cc1cccc(CSc2nnc(CCNC(=O)OC(C)(C)C)o2)c1	none (no result: NF-kB expr up, STAT1 act, APP 5'UTR act)
COc1cccc(Nc2ncc(C#N)c(N)n2)c1	none (no result: NF-kB expr up, STAT1 act, APP 5'UTR act)
COc1ccc(-n2c(CNC(=O)COc3ccc(Cl)cc3Cl)n[nH]c2=S)cc1	none
N#Cc1cnc(N)c(Br)c1	Wee1 stabilizer 11.4
COC(=O)c1ccc(Oc2cc(C)nc(-n3nc(C)cc3C)n2)cc1	NF-kB expr up 3.9
O=C(Nc1cccc(-c2nc3cc(Cl)ccc3o2)c1)C1CCCO1 (stereo not drawn)	NF-kB expr up 3.4, STAT1 act 130 (no result: Mdm2 ligase inh, APP 5'UTR act)
CCOC(=O)c1cc(C(=O)Nc2ccccc2F)nn1C	NF-kB expr up 5.9, STAT1 act 133
C/C(=C\C=C(C#N)C#N)c1cc(C#N)c(N)o1	none
CC(NC(=O)c1cccs1)c1nnc(SCc2ccc(Cl)cc2Cl)n1C (stereo not drawn)	none
Cc1ccc(C(=O)Nc2ccc(N3CCCC3)cc2)cc1	STAT1 act 139.9
COc1ccc(NC(=O)C2CCCN(S(=O)(=O)c3c(C)[nH]c(=O)[nH]c3=O)C2)cc1OC (stereo not drawn)	none
Cc1ccc(N2C(=O)c3cccc4c([N+](=O)[O-])ccc(c34)C2=O)c2cccnc12	none (no result: Mdm2 ligase inh, NF-kB expr up, STAT1 act, APP 5'UTR act)
Cn1c(Cn2c3ccccc3c3ccccc32)n[nH]c1=S	Wee1 stabilizer 9.4 (no result: NF-kB expr up, STAT1 act, APP 5'UTR act)
CCCC(C)C(=O)Nc1ccccc1C(=O)OCC (stereo not drawn)	none
COc1ccc(C2=NN3C(C2)c2ccccc2OC3c2cccs2)cc1 (stereo not drawn)	NF-kB expr up 3.8, APP 5'UTR act 155
N#Cc1cc2c(nc1SCc1ccncc1)CCC2	STAT1 act 138
O=Cc1c(Sc2ccccn2)nc2ccccn2c1=O	none (no result: Mdm2 ligase inh)
Cc1cc2cc(CNC(=S)Nc3ccc(OC(F)(F)F)cc3)ccc2[nH]1	none (no result: Mdm2 ligase inh)
COc1ccc(C(=O)NCCC2=CCCCC2)cc1	NF-kB expr up 3.39, STAT1 act 138.4, APP 5'UTR act 153.7
Cc1ccc2nc(C)/c(=N\O)c(C)nc2c1	STAT1 act 137, APP 5'UTR act 195
CNS(=O)(=O)c1cccc(C(=O)OCc2csc(-c3ccccc3)n2)c1	none
COCc1cc(=O)[nH]c(Nc2nc3ccc(C)cc3o2)n1	Mdm2 ligase inh 36, Wee1 stabilizer 8.9
COCCn1c(=O)[nH]c(=O)c2c(C(F)(F)F)cc(-c3cccs3)nc21	none
CC(C)=CC(=O)Nc1nnc(C(C)C)s1	STAT1 act 145
O=C(NC(=S)Nc1ccccn1)c1ccccc1	none (no result: NF-kB expr up, STAT1 act, APP 5'UTR act)
CCOC(=O)C1(Cc2cccc(OC)c2)CCN(Cc2cccnc2)CC1	none
CC(C)CN(C(=O)COC(=O)c1c(Cl)ccc(Cl)c1Cl)C1CCS(=O)(=O)C1 (stereo not drawn)	Wee1 stabilizer 8.8
CN1C(N)=NC(=O)/C1=C/c1ccccc1F	none
O=C(O)c1ccc(Nc2ncnc3scc(-c4ccccc4)c23)cc1	none
CN1CCN(c2ccc(NC(=O)c3sc4ccccc4c3Cl)cc2)CC1	APP 5'UTR act 182.5
OCCC1CN(C2CCN(c3ccccc3F)CC2)CCN1Cc1ccccc1 (stereo not drawn)	none
CC(=O)c1cccc(NC(=O)c2ccoc2C)c1	none
CC1=CC(=C2C(=O)c3ccccc3C2=O)C=C(C)N1C	STAT1 act 135
Cn1c(NNC(=O)CCC2CCCCC2)cc(=O)n(C)c1=O	none (no result: Mdm2 ligase inh)
Nc1ccccc1C(=O)N/N=C1\C2CN3CCN(C2)CC1(c1ccccc1)C3	STAT1 act 130
O=C(N/N=C/c1cn(-c2ccccc2)nc1-c1cc2ccccc2o1)c1ccccc1Br	APP 5'UTR act 188 (no result: Mdm2 ligase inh)
CCOc1cc(NC(=S)NCCOC)c(OCC)cc1NC(=O)c1ccco1	none
CN(/C(=N/S(=O)(=O)c1ccccc1)c1ccccc1)S(=O)(=O)c1ccccc1	none
Cc1cnc(C(=O)Nc2nnc(C)s2)cn1	none
CCOC(=O)CNC(=O)C1CCCc2c1[nH]c1ccc(Cl)cc21 (stereo not drawn)	Wee1 stabilizer 10
Cn1/c(=N/N=C/c2ccc([N+](=O)[O-])cc2)sc2ccccc21	STAT1 act 131.7
Cc1ccccc1C(=O)N=c1c(C#N)cc2c(=O)n3cccc(C)c3nc2n1Cc1ccco1	none
Cc1ccccc1OCC(=O)Nc1nc2ccccc2[nH]1	STAT1 act 136
Cc1ccc(C(=O)Nc2nnc(C3CCCCC3)s2)o1	NF-kB expr up 3.76
COc1cc(C2Nc3ccccc3C(=O)N2c2ccc(Cl)cc2)c(Cl)cc1OCC(=O)O (stereo not drawn)	STAT1 act 138
COc1ccccc1NC(=O)c1oc2ccc(C)cc2c1C	STAT1 act 129
Cc1ccccc1Nc1nc(N)nc(CN2CCN(C(=O)c3ccccc3)CC2)n1	none
COc1cc(CNc2ccc(CNc3ncn[nH]3)cc2)ccc1OCc1ccccc1	STAT1 act 129.3, Wee1 stabilizer 10.1
O=C(CCC1CCCCC1)Nc1ccccc1O	NF-kB expr up 6.4
Cc1cc(C(=O)NC(C)Cc2ccccc2)cc(C)c1[N+](=O)[O-] (stereo not drawn)	none
